In ChEMBL document CHEMBL1122773 (1984):
Converted amounts (≈) assume the structure as drawn.

How the values were obtained:
Clostridium cadaveris = test: In vitro antibacterial activity against the anaerobic Clostridium cadaveris (Strain UC no.6510); assay type: functional
Outline: (§1)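 Agar dilution with serial twofold drug dilutions in Schaedler broth mixed into molten Wilkens-Chalgren agar. Plates prereduced 3 h under 85% N2/10% H2/5% CO2. Strains grown 48 h on Schaedler agar, suspended to 0.5 McFarland, and 0.001 mL spotted by replicator. All steps done anaerobically. Incubation 48 h at 37 °C. MIC is the least drug inhibiting growth; a faint film or fewer than three colonies scored negative.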

Clostridium tetani = test: In vitro antibacterial activity against the anaerobic Clostridium tetani(Strain UC no.6521); assay type: functional
Outline: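 Agar dilution under anaerobic conditions. Serial twofold drug dilutions in Schaedler broth were mixed with molten Wilkins-Chalgren agar. Plates were prereduced 3 h (85% N2, 10% H2, 5% CO2). Strains were grown 48 h on Schaedler agar, suspended to 0.5 McFarland, and 0.001 mL spotted by replicator. Incubation was anaerobic, 37 °C, 48 h.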

Escherichia coli = test: In vitro antibacterial activity against the aerobic Escherichia coli (Strain UC no.45); assay type: functional
Outline: (§2)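 Broth microdilution in brain/heart infusion broth with twofold drug dilutions. Inoculum was a standardized suspension giving 10⁵ viable cells/mL final. Plates were incubated 20 h at 37 °C. MIC (mcg/mL) = lowest concentration with no visible growth.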

Klebsiella pneumoniae = test: In vitro antibacterial activity against the aerobic Klebsiella pneumoniae (Strain UC no.58); assay type: functional; outline: as §2
Mus musculus [1] = test: Bioactivity in abscess, in Bacteroides fragilis infected mice following subcutaneous dose of 200 mg/kg after 360 mins of bleeding; assay type: functional
Outline: (§3)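 On day 7 post-infection, groups of five mice were given a single 200 mg/kg subcutaneous dose and killed at set times. Blood was taken by cardiac puncture and abscesses were excised. Activity was measured by standard microbiological assay.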

Mus musculus [2] = test: Bioactivity in abscess, in Bacteroides fragilis infected mice following subcutaneous dose of 200 mg/kg after 45 mins of bleeding; assay type: functional; outline: as §3
Mus musculus [3] = test: Bioactivity in abscess, in Bacteroides fragilis infected mice following subcutaneous dose of 200 mg/kg after 60 mins of bleeding; assay type: functional; outline: as §3
Mus musculus [4] = test: Bioactivity in abscess, in Bacteroides fragilis infected mice following subcutaneous dose of 200 mg/kg after 90 mins of bleeding; assay type: functional; outline: as §3
Mus musculus [5] = test: Bioactivity in blood, in Bacteroides fragilis infected mice following subcutaneous dose of 200 mg/kg after 45 mins of bleeding; assay type: functional; outline: as §3
Mus musculus [6] = test: Bioactivity in blood, in Bacteroides fragilis infected mice following subcutaneous dose of 200 mg/kg after 60 mins of bleeding; assay type: functional; outline: as §3
Mus musculus [7] = test: Bioactivity in blood, in Bacteroides fragilis infected mice following subcutaneous dose of 200 mg/kg after 90 mins of bleeding; assay type: functional; outline: as §3
Mus musculus [8] = test: Bioactivity in blood, in Bacteroides fragilis infected mice following subcutaneous dose of 200 mg/kg after 120 mins of bleeding; assay type: functional; outline: as §3
Mus musculus [9] = test: Bioactivity in blood, in Bacteroides fragilis infected mice following subcutaneous dose of 200 mg/kg after 15 mins of bleeding; assay type: functional; outline: as §3
Mus musculus [10] = test: Bioactivity in blood, in Bacteroides fragilis infected mice following subcutaneous dose of 200 mg/kg after 150 mins of bleeding; assay type: functional; outline: as §3
Mus musculus [11] = test: Bioactivity in blood, in Bacteroides fragilis infected mice following subcutaneous dose of 200 mg/kg after 30 mins of bleeding; assay type: functional; outline: as §3
Mus musculus [12] = test: Bioactivity in blood, in Bacteroides fragilis infected mice following subcutaneous dose of 200 mg/kg after 360 mins of bleeding; assay type: functional; outline: as §3
Mus musculus [13] = test: Bioactivity in abscess, in Bacteroides fragilis infected mice following subcutaneous dose of 200 mg/kg after 120 mins of bleeding; assay type: functional; outline: as §3
Mus musculus [14] = test: Bioactivity in abscess, in Bacteroides fragilis infected mice following subcutaneous dose of 200 mg/kg after 15 mins of bleeding; assay type: functional; outline: as §3
Mus musculus [15] = test: Bioactivity in abscess, in Bacteroides fragilis infected mice following subcutaneous dose of 200 mg/kg after 150 mins of bleeding; assay type: functional; outline: as §3
Mus musculus [16] = test: Bioactivity in abscess, in Bacteroides fragilis infected mice following subcutaneous dose of 200 mg/kg after 30 mins of bleeding; assay type: functional; outline: as §3
[17] = tested on: Peptoniphilus asaccharolyticus; test: In vitro antibacterial activity against the anaerobic Peptoccus aerogenes (Strain UC no.6319); assay type: functional; outline: as §1
Pseudomonas aeruginosa = test: In vitro antibacterial activity against the aerobic Pseudomonas aeruginosa (Strain UC no.95); assay type: functional; outline: as §2
Proteus vulgaris = test: In vitro antibacterial activity against the aerobic Proteus vulgaris (Strain UC no.93); assay type: functional; outline: as §2
Cutibacterium acnes = test: In vitro antibacterial activity against the anaerobic Propionibacterium acnes(Strain UC no.6575); assay type: functional; outline: as §1
[18] = In vitro antibacterial activity against the aerobic Salmonella schottmuelleri (Strain UC no.126); assay type: functional; outline: as §2
[19] = In vitro antibacterial activity against the aerobic […] (Strain UC no.153); assay type: functional; outline: as §2
[20] = In vitro antibacterial activity against the aerobic […] (Strain UC no.871); assay type: functional; outline: as §2
[21] = In vitro antibacterial activity against the aerobic […] III(Strain UC no.3213); assay type: functional; outline: as §2
Staphylococcus aureus [22] = test: In vitro antibacterial activity against the aerobic Staphylococcus aureus (Strain UC no.571); assay type: functional; outline: as §2
Staphylococcus aureus [23] = test: In vitro antibacterial activity against the aerobic Staphylococcus aureus (Strain UC no.6675); assay type: functional; outline: as §2
Staphylococcus aureus [24] = test: In vitro antibacterial activity against the aerobic Staphylococcus aureus (Strain UC no.6686); assay type: functional; outline: as §2
Staphylococcus aureus [25] = test: In vitro antibacterial activity against the aerobic Staphylococcus aureus (Strain UC no.6688); assay type: functional; outline: as §2
Staphylococcus aureus [26] = test: In vitro antibacterial activity against the aerobic Staphylococcus aureus (Strain UC no.6689); assay type: functional; outline: as §2
Staphylococcus aureus [27] = test: In vitro antibacterial activity against the aerobic Staphylococcus aureus (Strain UC no.6691); assay type: functional; outline: as §2
Staphylococcus aureus [28] = test: In vitro antibacterial activity against the aerobic Staphylococcus aureus (Strain UC no.6692); assay type: functional; outline: as §2
Staphylococcus aureus [29] = test: In vitro antibacterial activity against the aerobic Staphylococcus aureus (Strain UC no.6693); assay type: functional; outline: as §2
Staphylococcus aureus [30] = test: In vitro antibacterial activity against the aerobic Staphylococcus aureus (Strain UC no.6694); assay type: functional; outline: as §2
Staphylococcus aureus [31] = test: In vitro antibacterial activity against the aerobic Staphylococcus aureus (Strain UC no.6695); assay type: functional; outline: as §2
Staphylococcus aureus [32] = test: In vitro antibacterial activity against the aerobic Staphylococcus aureus (Strain UC no.6696); assay type: functional; outline: as §2
Staphylococcus aureus [33] = test: In vitro antibacterial activity for minimum inhibition concentration (MIC) required to inhibit growth of Staphylococcus aureus; assay type: functional
Outline: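 Broth microdilution in brain/heart infusion broth, inoculated with a standardized suspension to a final 10^5 viable cells/mL. Incubation 20 h at 37 °C. MIC read as the lowest concentration preventing visible growth.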

Staphylococcus aureus [34] = test: In vitro antibacterial activity against the aerobic Staphylococcus aureus (Strain UC no.570); assay type: functional; outline: as §2
Staphylococcus aureus [35] = test: In vitro antibacterial activity against the aerobic Staphylococcus aureus (Strain UC no.746); assay type: functional; outline: as §2
[36] = In vitro antibacterial activity against the aerobic […] I(Strain UC no.41); assay type: functional; outline: as §2
Staphylococcus aureus [37] = test: In vitro antibacterial activity against the aerobic Staphylococcus aureus (Strain UC no.76); assay type: functional; outline: as §2
Streptococcus pyogenes = test: In vitro antibacterial activity against the aerobic Streptococcus pyogenes (Strain UC no.152)

With `CC[C@@H]1CCN[C@H](C(=O)N[C@@H]([C@H]2O[C@H](SC)[C@H](O)[C@@H](O)[C@H]2O)[C@H](C)Cl)C1` [PIRLIMYCIN] the MIC (Clostridium cadaveris) was 0.06 µg/mL (≈ 0.146 µM), the MIC (Clostridium tetani) was less than 0.03 µg/mL and the MIC (Escherichia coli) was greater than 25 µg/mL. For the same compound, the MIC (Klebsiella pneumoniae) was greater than 25 µg/mL, the A (Mus musculus [1]) was 15 ug (g of abscess)-1 and the A (Mus musculus [2]) was 32 ug (g of abscess)-1. The A (Mus musculus [3]) was 31 ug (g of abscess)-1, the A (Mus musculus [4]) was 31 ug (g of abscess)-1 and the B (Mus musculus [5]) was 25 ug (g of abscess)-1. The B (Mus musculus [6]) was 20 ug (g of abscess)-1, the B (Mus musculus [7]) was 14 ug (g of abscess)-1 and the B (Mus musculus [8]) was 10 ug (g of abscess)-1. The B (Mus musculus [9]) was 39 ug (g of abscess)-1, the B (Mus musculus [10]) was 8 ug (g of abscess)-1 and the B (Mus musculus [11]) was 43 ug (g of abscess)-1. The B (Mus musculus [12]) was 4 ug (g of abscess)-1, the A (Mus musculus [13]) was 22 ug (g of abscess)-1 and the A (Mus musculus [14]) was 58 ug (g of abscess)-1. For the same compound, the A (Mus musculus [15]) was 19 ug (g of abscess)-1, the A (Mus musculus [16]) was 48 ug (g of abscess)-1 and the MIC [17] was 0.06 µg/mL (≈ 0.146 µM). It also gave an MIC (Pseudomonas aeruginosa) greater than 25 µg/mL, an MIC (Proteus vulgaris) greater than 25 µg/mL and an MIC (Cutibacterium acnes) of 0.06 µg/mL (≈ 0.146 µM). For the same compound, the MIC [18] was greater than 25 µg/mL, the MIC [19] was 0.05 µg/mL (≈ 0.122 µM) and the MIC [20] was less than 0.012 µg/mL. It also gave an MIC [21] of less than 0.012 µg/mL, an MIC (Staphylococcus aureus [22]) of 0.78 µg/mL (≈ 1.9 µM) and an MIC (Staphylococcus aureus [23]) of 0.39 µg/mL (≈ 0.949 µM). The MIC (Staphylococcus aureus [24]) was 0.2 µg/mL (≈ 0.487 µM), the MIC (Staphylococcus aureus [25]) was greater than 25 µg/mL and the MIC (Staphylococcus aureus [26]) was 0.78 µg/mL (≈ 1.9 µM). It also gave an MIC (Staphylococcus aureus [27]) of 0.2 µg/mL (≈ 0.487 µM), an MIC (Staphylococcus aureus [28]) greater than 25 µg/mL and an MIC (Staphylococcus aureus [29]) of 0.78 µg/mL (≈ 1.9 µM). It also gave an MIC (Staphylococcus aureus [30]) greater than 25 µg/mL, an MIC (Staphylococcus aureus [31]) of 0.39 µg/mL (≈ 0.949 µM) and an MIC (Staphylococcus aureus [32]) of 0.39 µg/mL (≈ 0.949 µM). It also gave an MIC (Staphylococcus aureus [33]) of 0.1 µg/mL (≈ 0.243 µM), an MIC (Staphylococcus aureus [34]) of 0.39 µg/mL (≈ 0.949 µM) and an MIC (Staphylococcus aureus [35]) of 0.05 µg/mL (≈ 0.122 µM). For the same compound, the MIC [36] was less than 0.012 µg/mL, the MIC (Staphylococcus aureus [37]) was 0.1 µg/mL (≈ 0.243 µM) and the MIC (Streptococcus pyogenes) was less than 0.012 µg/mL.
